Laboratory results from ChEMBL document CHEMBL5032512, “A Photohormone for Light-Dependent Control of PPARα in Live Cells” (J Med Chem, 2021).
pEC50: −log10 of the molar value. Active and inactive are the calls of the source. The rule behind the calls is not given here.

Tests used:
[1] = molecular target: T1, Peroxisome proliferator-activated receptor alpha (Homo sapiens, UniProt Q07869); assay: Agonist activity at Gal4-fused human PPARalpha LBD transfected in HEK293T cells assessed as transcriptional activation incubated for 14 to 16 hrs by dual-Glo luciferase assay; format: cell-based
T1 sequence (Q07869 whole entry): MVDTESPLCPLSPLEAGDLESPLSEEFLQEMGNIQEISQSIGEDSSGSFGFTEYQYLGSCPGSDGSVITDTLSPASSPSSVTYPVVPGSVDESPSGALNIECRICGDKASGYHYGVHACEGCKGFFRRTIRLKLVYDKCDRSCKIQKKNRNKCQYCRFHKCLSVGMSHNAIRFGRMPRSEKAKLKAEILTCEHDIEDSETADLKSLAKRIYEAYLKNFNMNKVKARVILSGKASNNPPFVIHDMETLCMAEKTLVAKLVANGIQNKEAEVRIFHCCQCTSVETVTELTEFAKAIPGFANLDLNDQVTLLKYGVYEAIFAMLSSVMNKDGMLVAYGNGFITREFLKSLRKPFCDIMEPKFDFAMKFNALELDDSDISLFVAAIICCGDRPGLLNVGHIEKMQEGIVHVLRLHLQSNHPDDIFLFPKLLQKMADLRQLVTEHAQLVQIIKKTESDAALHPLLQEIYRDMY
Procedure, shortened: (§1)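 HEK293T cells transiently transfected with pFR-Luc, pRL-SV40 and Gal4 fusion of human PPAR hinge region plus LBD. Compound added 5 h later in Opti-MEM with 0.1% DMSO, then left overnight (14−16 h). Dual-Glo firefly/Renilla luciferase read, giving RLU. Fold activation is taken against the DMSO control. Max relative activation is set against 1 μM GW7647 (α) or L165,041 (δ). EC50 from a four-parameter fit. Duplicates, ≥3 independent runs.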

[2] = molecular target: T2, Peroxisome proliferator-activated receptor delta (Homo sapiens, UniProt Q03181); assay: Agonist activity at Gal4-fused human PPARdelta LBD transfected in HEK293T cells assessed as transcriptional activation incubated for 14 to 16 hrs by dual-Glo luciferase assay; format: cell-based; procedure, shortened: as §1
T2 sequence (Q03181 whole entry): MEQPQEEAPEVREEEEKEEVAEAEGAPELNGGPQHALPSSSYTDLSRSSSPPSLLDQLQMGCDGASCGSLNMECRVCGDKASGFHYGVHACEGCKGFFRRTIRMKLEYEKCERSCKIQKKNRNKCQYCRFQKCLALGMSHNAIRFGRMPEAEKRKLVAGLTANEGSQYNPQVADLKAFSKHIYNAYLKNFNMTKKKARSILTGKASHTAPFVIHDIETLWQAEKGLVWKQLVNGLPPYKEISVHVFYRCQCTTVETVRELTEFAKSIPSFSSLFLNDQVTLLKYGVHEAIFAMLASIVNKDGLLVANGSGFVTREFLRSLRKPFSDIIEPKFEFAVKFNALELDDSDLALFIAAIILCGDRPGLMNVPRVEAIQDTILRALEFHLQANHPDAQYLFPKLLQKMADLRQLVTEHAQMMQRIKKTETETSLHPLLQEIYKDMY

[3] = molecular target: T3, Peroxisome proliferator-activated receptor alpha (Homo sapiens) (UniProt Q07869); assay: Agonist activity at human Gal4-PPARalpha transfected in HEK293T cells assessed as increase in mCherry fluorescence at 10 nM incubated for 8 hrs followed by irradiation with 365 nm UV light for 3 mins by fluorescence microscopic analysis; format: cell-based
T3 sequence (whole entry): T1 sequence (Q07869 whole entry)
Procedure, shortened: (§2)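 Live HEK293T cells carrying UAS-mCherry-NLS plus Gal4-PPARα-LBD were treated with compound in 0.1% DMSO. mCherry read (ex 585, em 610 nm) hourly from 8 to 24 h and at 36 h. At 8 h, isomers switched by 3 min illumination at 365 or 460 nm. cis state held by Cell DISCO. Fold intensity against DMSO. n = 3.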

[4] = molecular target: T4, Peroxisome proliferator-activated receptor delta (Homo sapiens) (UniProt Q03181); assay: Agonist activity at human Gal4-PPARdelta transfected in HEK293T cells assessed as increase in eGFP fluorescence at 300 nM incubated for 40 hrs by fluorescence microscopic analysis; format: cell-based
T4 sequence (whole entry): T2 sequence (Q03181 whole entry)
Procedure, shortened: (§3)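 HEK293T cells transfected separately with UAS-mCherry-NLS plus Gal4-PPARα-LBD, or […]-GFP plus Gal4-PPARδ-LBD. Cells pooled 5 h later and reseeded with compound in 0.1% DMSO. cis form preirradiated 3 min at 365 nm, then held with 75 ms 370 nm pulses every 15 s. Microscope images taken at 40 h. Integrated density set against 1 μM reference agonist. Duplicates, two independent runs.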

[5] = molecular target: T4, Peroxisome proliferator-activated receptor delta (Homo sapiens); assay: Agonist activity at Gal4-fused human PPARdelta LBD transfected in HEK293T cells assessed as maximal relative activation incubated for 14 to 16 hrs by dual-Glo luciferase assay relative to L165,041; format: cell-based; details: time 14-16 hrs; procedure, shortened: as §1
[6] = molecular target: T3, Peroxisome proliferator-activated receptor alpha (Homo sapiens); assay: Agonist activity at human Gal4-PPARalpha transfected in HEK293T cells assessed as increase in mCherry fluorescence at 300 nM incubated for 40 hrs by fluorescence microscopic analysis; format: cell-based; details: filed as agonist; procedure, shortened: as §3
[7] = molecular target: T3, Peroxisome proliferator-activated receptor alpha (Homo sapiens); assay: Agonist activity at Gal4-fused human PPARalpha LBD transfected in HEK293T cells assessed as maximal relative activation incubated for 14 to 16 hrs by dual-Glo luciferase assay relative to GW7647; format: cell-based; details: time 14-16 hrs; procedure, shortened: as §1
[8] = molecular target: T3, Peroxisome proliferator-activated receptor alpha (Homo sapiens); assay: Agonist activity at human Gal4-PPARalpha transfected in HEK293T cells assessed as increase in mCherry fluorescence at 10 nM incubated for 40 hrs by fluorescence microscopic analysis; format: cell-based; procedure, shortened: as §3
[9] = Photostability of compound assessed as photochemical switch by measuring trans-isoform at 50 uM incubated for 8 hrs followed by irradiation with 460 nm UV light for 3 mins by HPLC analysis; format: physicochemical
[10] = Photostability of compound assessed as photochemical switch by measuring cis-isoform at 50 uM incubated for 8 hrs followed by irradiation with 365 nm UV light for 3 mins by HPLC analysis; format: physicochemical
[11] = Microsomal stability in Sprague-Dawley rat liver microsomes assessed as half life at 10 uM measured up to 60 mins in presence of NADPH regenerating system by HPLC-UV analysis; format: ADME, Microsome
Procedure, shortened: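 Compound at 10 μM final, preincubated 5 min at 37 °C in 0.1 M phosphate pH 7.4 with NADPH-regenerating system. Reaction started with Sprague-Dawley rat liver microsomes and stopped with cold methanol at 0, 15, 30 and 60 min. Remaining compound measured by HPLC-UV at 254/280 nm against external calibration. Controls run without NADPH and with heat-inactivated microsomes. Half-life from log-linear fit. Three independent runs.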

[12] = molecular target: T3, Peroxisome proliferator-activated receptor alpha (Homo sapiens); assay: Agonist activity at human Gal4-PPARalpha transfected in HEK293T cells assessed as increase in mCherry fluorescence at 10 nM incubated for 8 hrs followed by irradiation with 460 nm UV light for 3 mins by fluorescence based analysis; format: cell-based; details: filed as agonist; procedure, shortened: as §2
[13] = molecular target: T3, Peroxisome proliferator-activated receptor alpha (Homo sapiens); assay: Agonist activity at human Gal4-PPARalpha transfected in HEK293T cells assessed as increase in mCherry fluorescence at 10 nM measured after 8 to 24 hrs by fluorescence microscopic analysis; format: cell-based; details: filed as agonist, time 8-24 hrs; procedure, shortened: as §2
[14] = molecular target: T5, Peroxisome proliferator-activated receptor gamma (Homo sapiens, UniProt P37231); assay: Agonist activity at Gal4-fused human PPARgamma LBD transfected in HEK293T cells assessed as transcriptional activation incubated for 14 to 16 hrs by dual-Glo luciferase assay; format: cell-based
T5 sequence (P37231 whole entry): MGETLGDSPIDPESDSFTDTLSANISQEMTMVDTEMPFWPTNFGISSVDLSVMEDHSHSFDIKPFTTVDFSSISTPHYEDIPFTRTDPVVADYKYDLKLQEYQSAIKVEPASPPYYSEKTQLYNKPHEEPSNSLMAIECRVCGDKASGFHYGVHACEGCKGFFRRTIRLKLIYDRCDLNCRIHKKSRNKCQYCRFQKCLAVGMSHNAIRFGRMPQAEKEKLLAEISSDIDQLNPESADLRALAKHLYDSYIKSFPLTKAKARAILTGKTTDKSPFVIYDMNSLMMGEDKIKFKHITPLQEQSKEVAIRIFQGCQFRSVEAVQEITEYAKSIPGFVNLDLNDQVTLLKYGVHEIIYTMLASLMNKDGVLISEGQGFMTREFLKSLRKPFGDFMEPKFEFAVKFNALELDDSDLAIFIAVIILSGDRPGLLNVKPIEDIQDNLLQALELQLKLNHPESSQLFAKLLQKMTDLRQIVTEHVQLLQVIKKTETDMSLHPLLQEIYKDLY

[15] = tested on: HEK-293T; assay: Cytotoxicity against HEK293T cells assessed as reduction in cell viability at >= 6 uM; format: cell-based; details: human

| pEC50 [1] | pEC50 [2] | Activity [3] | Activity [4] | max activation ([5]; filed as agonist) [%] | Activity [6] | max activation ([7]; filed as agonist) [%] | Activity [8] | Stability [9] | Stability [10] | max activation [7] [%] | half-life at 10 µM [11] [h] | Activity ([8]; filed as agonist) | Activity [12] | Activity [13] | max activation [5] [%] | pEC50 [14] | Structure (SMILES) | Activity [15] |
| --- | --- | --- | --- | --- | --- | --- | --- | --- | --- | --- | --- | --- | --- | --- | --- | --- | --- | --- |
| 6.62 | 5.52 | inactive | inactive | 41 | Active | 43 | inactive | Stable |  |  |  |  |  |  |  |  | Cc1cc(/N=N\c2ccccc2)ccc1OCCc1ccc(OC(C)(C)C(=O)O)cc1 |  |
| 8.15 | 6.27 |  | inactive | 45 | Active |  |  |  | Stable | 38 | 1.72 | Active | Active | Active |  |  | Cc1cc(/N=N/c2ccccc2)ccc1OCCc1ccc(OC(C)(C)C(=O)O)cc1 |  |
| 6.18 | 5.85 |  |  |  |  |  |  |  |  | 24 |  |  |  |  | 33 | < 5.00 | Cc1ccc(/N=N/c2ccc(OCCc3ccc(OC(C)(C)C(=O)O)cc3)cc2)cc1 | Non-Toxic |
